# ChEMBL document CHEMBL1781959, “Synthesis and in vitro antitumor activity of substituted quinazoline and quinoxaline derivatives: search for anticancer agent” (Eur J Med Chem, 2011)
# Test system: MDA-MB-231
# Test: Anticancer activity against human MDA-MB-231 cells assessed as cell growth promotion at 10^-5 M after 48 hrs by SRB assay relative to control
# Type: functional
row,Structure (SMILES),Activity [%]
1,Oc1ccccc1/C=C/c1nc2ccccc2nc1SCc1nc2ccccc2[nH]1,53.69

# Test system: K562
# Test: Anticancer activity against human K562 cells assessed as cell growth promotion at 10^-5 M after 48 hrs by SRB assay relative to control
# Type: functional
row,Structure (SMILES),Activity [%]
1,Oc1ccccc1/C=C/c1nc2ccccc2nc1SCc1nc2ccccc2[nH]1,77.33

# Test system: SF-268
# Test: Anticancer activity against human SF268 cells assessed as cell growth promotion at 10^-5 M after 48 hrs by SRB assay relative to control
# Type: functional
row,Structure (SMILES),Activity [%]
1,Oc1ccccc1/C=C/c1nc2ccccc2nc1SCc1nc2ccccc2[nH]1,81.66

# Test system: SW-620
# Test: Anticancer activity against human SW620 cells assessed as cell growth promotion at 10^-5 M after 48 hrs by SRB assay relative to control
# Type: functional
row,Structure (SMILES),Activity [%]
1,Oc1ccccc1/C=C/c1nc2ccccc2nc1SCc1nc2ccccc2[nH]1,93.22

# Test system: CCRF-CEM
# Test: Anticancer activity against human CCRF-CEM cells assessed as cell growth promotion at 10^-5 M after 48 hrs by SRB assay relative to control
# Type: functional
row,Structure (SMILES),Activity [%]
1,Oc1ccccc1/C=C/c1nc2ccccc2nc1SCc1nc2ccccc2[nH]1,41.14

# Test system: RXF 393
# Test: Anticancer activity against human RXF393 cells assessed as cell growth promotion at 10^-5 M after 48 hrs by SRB assay relative to control
# Type: functional
row,Structure (SMILES),Activity [%]
1,Oc1ccccc1/C=C/c1nc2ccccc2nc1SCc1nc2ccccc2[nH]1,87.29

# Test system: NCI-H23
# Test: Anticancer activity against human NCI-H23 cells assessed as cell growth promotion at 10^-5 M after 48 hrs by SRB assay relative to control
# Type: functional
row,Structure (SMILES),Activity [%]
1,Oc1ccccc1/C=C/c1nc2ccccc2nc1SCc1nc2ccccc2[nH]1,76.93

# Test system: OVCAR-5
# Test: Anticancer activity against human OVCAR5 cells assessed as cell growth promotion at 10^-5 M after 48 hrs by SRB assay relative to control
# Type: functional
row,Structure (SMILES),Activity [%]
1,Oc1ccccc1/C=C/c1nc2ccccc2nc1SCc1nc2ccccc2[nH]1,86.09

# Test system: SR
# Test: Anticancer activity against human SR cells assessed as cell growth promotion at 10^-5 M after 48 hrs by SRB assay relative to control
# Type: functional
row,Structure (SMILES),Activity [%]
1,Oc1ccccc1/C=C/c1nc2ccccc2nc1SCc1nc2ccccc2[nH]1,44.46

# Test system: not listed separately
# Test: Anticancer activity against human Hs 578T cells assessed as cell growth promotion at 10^-5 M after 48 hrs by SRB assay relative to control
# Type: functional
row,Structure (SMILES),Activity [%]
1,Oc1ccccc1/C=C/c1nc2ccccc2nc1SCc1nc2ccccc2[nH]1,48.8

# Test system: KM12
# Test: Anticancer activity against human KM12 cells assessed as cell growth promotion at 10^-5 M after 48 hrs by SRB assay relative to control
# Type: functional
row,Structure (SMILES),Activity [%]
1,Oc1ccccc1/C=C/c1nc2ccccc2nc1SCc1nc2ccccc2[nH]1,77.92

# Test system: HL-60(TB)
# Test: Anticancer activity against human HL-60(TB) cells assessed as cell growth promotion at 10^-5 M after 48 hrs by SRB assay relative to control
# Type: functional
# How it was run: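 NCI-60 single-dose screen: compound at 10^-5 M, 48 h at 37 °C, 5% CO2; cells grown in RPMI 1640 with 5% FBS and 2 mM L-glutamine, pre-incubated 24 h before dosing. Adherent cells fixed with cold TCA; endpoint is sulforhodamine B protein staining. Percent growth of treated cells is reported relative to untreated control.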
row,Structure (SMILES),Activity [%]
1,Oc1ccccc1/C=C/c1nc2ccccc2nc1SCc1nc2ccccc2[nH]1,26.78

# Test system: UO-31
# Test: Anticancer activity against human UO31 cells assessed as cell growth promotion at 10^-5 M after 48 hrs by SRB assay relative to control
# Type: functional
row,Structure (SMILES),Activity [%]
1,Oc1ccccc1/C=C/c1nc2ccccc2nc1SCc1nc2ccccc2[nH]1,49.71

# Test system: NCI-H322M
# Test: Anticancer activity against human NCI-H322M cells assessed as cell growth promotion at 10^-5 M after 48 hrs by SRB assay relative to control
# Type: functional
row,Structure (SMILES),Activity [%]
1,Oc1ccccc1/C=C/c1nc2ccccc2nc1SCc1nc2ccccc2[nH]1,80.01

# Test system: OVCAR-3
# Test: Anticancer activity against human OVCAR3 cells assessed as cell growth promotion at 10^-5 M after 48 hrs by SRB assay relative to control
# Type: functional
row,Structure (SMILES),Activity [%]
1,Oc1ccccc1/C=C/c1nc2ccccc2nc1SCc1nc2ccccc2[nH]1,81.53

# Test system: HCT-15
# Test: Anticancer activity against human HCT15 cells assessed as cell growth promotion at 10^-5 M after 48 hrs by SRB assay relative to control
# Type: functional
row,Structure (SMILES),Activity [%]
1,Oc1ccccc1/C=C/c1nc2ccccc2nc1SCc1nc2ccccc2[nH]1,74.29

# Test system: SNB-19
# Test: Anticancer activity against human SNB19 cells assessed as cell growth promotion at 10^-5 M after 48 hrs by SRB assay relative to control
# Type: functional
row,Structure (SMILES),Activity [%]
1,Oc1ccccc1/C=C/c1nc2ccccc2nc1SCc1nc2ccccc2[nH]1,76.6

# Test system: UACC-62
# Test: Anticancer activity against human UACC62 cells assessed as cell growth promotion at 10^-5 M after 48 hrs by SRB assay relative to control
# Type: functional
row,Structure (SMILES),Activity [%]
1,Oc1ccccc1/C=C/c1nc2ccccc2nc1SCc1nc2ccccc2[nH]1,58.04

# Test system: U-251
# Test: Anticancer activity against human U251 cells assessed as cell growth promotion at 10^-5 M after 48 hrs by SRB assay relative to control
# Type: functional
row,Structure (SMILES),Activity [%]
1,Oc1ccccc1/C=C/c1nc2ccccc2nc1SCc1nc2ccccc2[nH]1,83.34

# Test system: 786-0
# Test: Anticancer activity against human 786-0 cells assessed as cell growth promotion at 10^-5 M after 48 hrs by SRB assay relative to control
# Type: functional
row,Structure (SMILES),Activity [%]
1,Oc1ccccc1/C=C/c1nc2ccccc2nc1SCc1nc2ccccc2[nH]1,89.92

# Test system: HOP-62
# Test: Anticancer activity against human HOP62 cells assessed as cell growth promotion at 10^-5 M after 48 hrs by SRB assay relative to control
# Type: functional
row,Structure (SMILES),Activity [%]
1,Oc1ccccc1/C=C/c1nc2ccccc2nc1SCc1nc2ccccc2[nH]1,73.71

# Test system: M14
# Test: Anticancer activity against human M14 cells assessed as cell growth promotion at 10^-5 M after 48 hrs by SRB assay relative to control
# Type: functional
row,Structure (SMILES),Activity [%]
1,Oc1ccccc1/C=C/c1nc2ccccc2nc1SCc1nc2ccccc2[nH]1,70.2

# Test system: EKVX
# Test: Anticancer activity against human EKVX cells assessed as cell growth promotion at 10^-5 M after 48 hrs by SRB assay relative to control
# Type: functional
row,Structure (SMILES),Activity [%]
1,Oc1ccccc1/C=C/c1nc2ccccc2nc1SCc1nc2ccccc2[nH]1,60.4

# Test system: CAKI-1
# Test: Anticancer activity against human Caki1 cells assessed as cell growth promotion at 10^-5 M after 48 hrs by SRB assay relative to control
# Type: functional
row,Structure (SMILES),Activity [%]
1,Oc1ccccc1/C=C/c1nc2ccccc2nc1SCc1nc2ccccc2[nH]1,56.68

# Test system: NCI-H460
# Test: Anticancer activity against human NCI-H460 cells assessed as cell growth promotion at 10^-5 M after 48 hrs by SRB assay relative to control
# Type: functional
row,Structure (SMILES),Activity [%]
1,Oc1ccccc1/C=C/c1nc2ccccc2nc1SCc1nc2ccccc2[nH]1,80.34

# Test system: UACC-257
# Test: Anticancer activity against human UACC257 cells assessed as cell growth promotion at 10^-5 M after 48 hrs by SRB assay relative to control
# Type: functional
row,Structure (SMILES),Activity [%]
1,Oc1ccccc1/C=C/c1nc2ccccc2nc1SCc1nc2ccccc2[nH]1,81.1

# Test system: MOLT-4
# Test: Anticancer activity against human MOLT4 cells assessed as cell growth promotion at 10^-5 M after 48 hrs by SRB assay relative to control
# Type: functional
row,Structure (SMILES),Activity [%]
1,Oc1ccccc1/C=C/c1nc2ccccc2nc1SCc1nc2ccccc2[nH]1,57.51

# Test system: SK-MEL-5
# Test: Anticancer activity against human SK-MEL-5 cells assessed as cell growth promotion at 10^-5 M after 48 hrs by SRB assay relative to control
# Type: functional
row,Structure (SMILES),Activity [%]
1,Oc1ccccc1/C=C/c1nc2ccccc2nc1SCc1nc2ccccc2[nH]1,68.43

# Test system: Malme-3M
# Test: Anticancer activity against human MALME-3M cells assessed as cell growth promotion at 10^-5 M after 48 hrs by SRB assay relative to control
# Type: functional
row,Structure (SMILES),Activity [%]
1,Oc1ccccc1/C=C/c1nc2ccccc2nc1SCc1nc2ccccc2[nH]1,83.19

# Test system: MDA-MB-435
# Test: Anticancer activity against human MDA-MB-435 cells assessed as cell growth promotion at 10^-5 M after 48 hrs by SRB assay relative to control
# Type: functional
row,Structure (SMILES),Activity [%]
1,Oc1ccccc1/C=C/c1nc2ccccc2nc1SCc1nc2ccccc2[nH]1,81.04

# Test system: SN12C
# Test: Anticancer activity against human SN12C cells assessed as cell growth promotion at 10^-5 M after 48 hrs by SRB assay relative to control
# Type: functional
row,Structure (SMILES),Activity [%]
1,Oc1ccccc1/C=C/c1nc2ccccc2nc1SCc1nc2ccccc2[nH]1,78.21

# Test system: HCT-116
# Test: Anticancer activity against human HCT116 cells assessed as cell growth promotion at 10^-5 M after 48 hrs by SRB assay relative to control
# Type: functional
row,Structure (SMILES),Activity [%]
1,Oc1ccccc1/C=C/c1nc2ccccc2nc1SCc1nc2ccccc2[nH]1,65.39

# Test system: A498
# Test: Anticancer activity against human A498 cells assessed as cell growth promotion at 10^-5 M after 48 hrs by SRB assay relative to control
# Type: functional
row,Structure (SMILES),Activity [%]
1,Oc1ccccc1/C=C/c1nc2ccccc2nc1SCc1nc2ccccc2[nH]1,92.56

# Test system: NCI/ADR-RES
# Test: Anticancer activity against human NCI/ADR-RES cells assessed as cell growth promotion at 10^-5 M after 48 hrs by SRB assay relative to control
# Type: functional
row,Structure (SMILES),Activity [%]
1,Oc1ccccc1/C=C/c1nc2ccccc2nc1SCc1nc2ccccc2[nH]1,82.43

# Test system: HT-29
# Test: Anticancer activity against human HT-29 cells assessed as cell growth promotion at 10^-5 M after 48 hrs by SRB assay relative to control
# Type: functional
row,Structure (SMILES),Activity [%]
1,Oc1ccccc1/C=C/c1nc2ccccc2nc1SCc1nc2ccccc2[nH]1,83.56

# Test system: not listed separately
# Test: Anticancer activity against human […] cells assessed as cell growth promotion at 10^-5 M after 48 hrs by SRB assay relative to control
# Type: functional
row,Structure (SMILES),Activity [%]
1,Oc1ccccc1/C=C/c1nc2ccccc2nc1SCc1nc2ccccc2[nH]1,63.38
